# Screening results (PubChem BioAssay)
# Platelet DG rel: platelet dense granule release activity | 300,000 tested, 0.22% active | human platelet-rich plasma, SFLLRN dense granule ATP release, luminescence | inhibition, %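 (compounds screened at 7.5 µM in platelet-rich plasma)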;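 active means mean replicate score, as percent of positive control, at or above 50; inconclusive means mean below 50 but at least one replicate at or above 50; inactive means mean and every replicate below 50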
# STAT3 act: STAT3 signaling activation; U3A cells, IL-6 STAT3-luciferase reporter, luminescence; 100% = signal with IL-6 EC80 alone; activation (% of control), % at 5.6 µM; 190,000 tested, 0.91% active;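 active means activation above the screen-wide mean of compound activation plus 3 SD, cut at about 130% in these data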;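 further: 0% = background luminescence of wells with medium and substrate only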
#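 Detection: reporter luminescence signal / Assay system: STAT1-lacking human U3A cells, STAT3 luciferase reporter / Incubation: compound pre-incubation 1 h before IL-6, then 6 h stimulation at 37 °C / Control set: IL-6-only high control / Read-out: % activation relative to IL-6 control / Probe or stimulus: Interleukin-6, 33 ng/mL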
# STAT1 blocker: STAT1 signaling inhibition; NIH 3T3 STAT1-luciferase reporter, IFN-gamma, luminescence; inhibition, % at 5.5 µM; 200,000 tested, 0.35% active; AID 920;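 active means inhibition above a set limit, the mean inhibition across all tested compounds plus 3 SD, cut at about 34% in these data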;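 further: 0% = IFN-gamma with DMSO and 100% = IFN-gamma with 300 µM nifuroxazide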
# STAT3 inh: inhibitors of IL-6 induced STAT3 signaling. 190,000 tested, 0.89% active. U3A cells, IL-6 STAT3-luciferase reporter, luminescence; host cell line lacks STAT1. inhibition, % at 5.5 µM;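 active means inhibition above the mean inhibition across all screened compounds plus 3 SD, cut at about 44% in these data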;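 further: 0% = DMSO only wells and 100% = 100 µM nifuroxazide control wells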
# PERK inh: human PERK inhibition, primary cell-based screen; Q9NZJ5; CHO PERK-DD fusion, SEAP luminescence translation reporter; inhibition, % at 5.6 µM; 220,000 tested, 0.17% active; AID 1416;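 active means inhibition above the mean inhibition of all tested compounds plus 3 SD, set separately per screening campaign, cut at about 2.9% in these data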;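 further: PERK kinase domain activated by AP20187 dimerizer at 100 nM; 0% = DMSO with dimerizer and 100% = rapamycin at 8.4 µM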
# Target sequence (Q9NZJ5 whole entry, looked up, the tested form may be a part): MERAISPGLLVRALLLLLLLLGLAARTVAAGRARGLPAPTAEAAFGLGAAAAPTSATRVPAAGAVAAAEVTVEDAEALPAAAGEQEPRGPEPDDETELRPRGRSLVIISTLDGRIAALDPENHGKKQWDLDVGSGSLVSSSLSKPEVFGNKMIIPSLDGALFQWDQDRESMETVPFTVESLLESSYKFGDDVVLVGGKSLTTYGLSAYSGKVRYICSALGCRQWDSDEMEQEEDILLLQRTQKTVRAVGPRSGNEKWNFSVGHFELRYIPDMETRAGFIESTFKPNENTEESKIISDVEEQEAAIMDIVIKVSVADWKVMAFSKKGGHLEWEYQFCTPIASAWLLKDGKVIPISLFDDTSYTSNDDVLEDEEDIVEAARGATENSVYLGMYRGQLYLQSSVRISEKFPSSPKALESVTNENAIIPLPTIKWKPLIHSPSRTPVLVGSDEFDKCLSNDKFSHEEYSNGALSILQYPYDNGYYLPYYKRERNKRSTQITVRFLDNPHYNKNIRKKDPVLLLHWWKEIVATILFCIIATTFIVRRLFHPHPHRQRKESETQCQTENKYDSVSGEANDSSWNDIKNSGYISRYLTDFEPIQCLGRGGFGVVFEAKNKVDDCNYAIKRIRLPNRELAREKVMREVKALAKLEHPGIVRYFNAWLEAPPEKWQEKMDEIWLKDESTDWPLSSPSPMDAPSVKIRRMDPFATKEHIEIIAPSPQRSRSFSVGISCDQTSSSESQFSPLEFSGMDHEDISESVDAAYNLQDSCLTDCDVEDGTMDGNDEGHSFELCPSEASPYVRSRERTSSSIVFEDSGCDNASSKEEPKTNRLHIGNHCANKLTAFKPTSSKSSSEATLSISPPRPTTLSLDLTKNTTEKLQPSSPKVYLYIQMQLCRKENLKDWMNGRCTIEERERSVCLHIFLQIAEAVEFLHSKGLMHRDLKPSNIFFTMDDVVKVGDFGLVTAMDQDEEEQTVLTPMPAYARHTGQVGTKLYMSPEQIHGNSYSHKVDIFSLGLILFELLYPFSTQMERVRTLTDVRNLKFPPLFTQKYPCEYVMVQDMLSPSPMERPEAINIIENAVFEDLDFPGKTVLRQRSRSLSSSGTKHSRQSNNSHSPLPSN
# Active calls of the source: *; ? = inconclusive; · = no result given. Only some compounds are listed: those with a hit (about 1.4% of all), similar ones and a draw of the others.
SMILES,Platelet DG rel,STAT3 act,STAT1 blocker,STAT3 inh,PERK inh
O=C(c1ccc(Cn2c(=S)[nH]c3ccc(Br)cc3c2=O)cc1)N1CCN(C2CCCCC2)CC1,16.2,109.0,-0.2,2.6,1.0
CCN(CC)c1ccc(NC(=O)c2nc3nc(C)cc(C(F)F)n3n2)cc1,-9.9,89.2,4.1,18.1,-0.1
Cc1n[nH]c(=O)nc1NCc1ccc(Cl)cc1,-3.2,98.6,0.1,10.4,0.1
C=CCn1c(SCC(=O)NC2CC2)nnc1-c1cccs1,2.8,·,·,·,·
O=C(/C=C\Nc1ccc2c(c1)OCO2)c1ccccn1,58.3*,10.7,86.8*,103.1*,-1.3
CCOC(=O)N/N=C/c1c(C)nn(-c2ccccc2Cl)c1Cl,-2.7,107.3,-27.3,-13.6,0.7
CCOC(=O)C(OC(=O)c1sc(=S)n(C)c1C)C(C)=O (stereo not drawn),50.1*,102.6,1.7,0.8,2.3
COc1cccc(CN(C)C(=O)c2ccc(COc3ccc(Cl)cc3)cc2)c1OC,-1.1,·,·,·,·
Cc1cn2nc(N)c3ccccc3c2n1,·,100.7,0.0,5.5,0.5
COCCC(=O)N1CCC(Oc2ccc(C(=O)N3CCCCC3COC)cc2)CC1 (stereo not drawn),-6.0,·,·,·,·
Cc1nn(-c2ccccc2Cl)c(Cl)c1/C=N/Nc1nc2ccccc2s1,17.1,39.1,33.8,73.2*,0.5
CCN1CC=C2C(C#N)=C(N)C(C#N)(C#N)C(CCc3ccccc3)C2C1 (stereo not drawn),·,140.8*,4.0,-39.9,0.2
COc1ccc(NC(=O)c2nc3nc(C)cc(C(F)F)n3n2)cc1OC,67.8*,94.4,4.7,7.1,-0.2
O=c1c2cccc3c2c(nn1CN1CCOCC1)-c1ccccc1-3,-0.4,72.6,-19.7,34.8,-0.6
CC1CCCCN1Cc1nc2c(c(=O)n(C)c(=O)n2C)n1CCCc1ccccc1 (stereo not drawn),55.5*,109.6,-6.9,-7.5,-0.8
Cc1ccc(N/C=C/C(=O)c2cccs2)cc1,51.6*,18.4,82.6*,97.9*,-0.1
COc1ccc(CNC(=O)c2cc(C)nn2-c2ccccc2)cc1,4.2,·,·,·,-0.7
CCc1ccc(S(=O)(=O)/N=C2/C=C(Sc3ncn[nH]3)C(=O)c3ccccc32)cc1,·,139.1*,4.9,-50.5,-0.3
Cn1nc(-c2ccc(Cl)cc2)nc2c(=O)n(C)c(=O)nc1-2,8.3,42.8,88.0*,74.3*,-0.2
COc1cc(SC)ccc1C(=O)Nc1nc2ccccc2[nH]1,96.2*,·,·,·,·
O=C(NCCCN1CCOCC1)c1ccc(CNS(=O)(=O)c2ccc(Br)cc2)cc1,-6.3,89.3,-6.0,19.6,1.0
COc1cc(/C=C/c2nc3ccccc3s2)cc(OC)c1O,-17.1,90.5,-14.7,18.8,-0.3
Cc1cc(C)nc(SCc2cnc(C)nc2N)n1,13.3,96.1,-4.3,6.7,0.0
CCOC(=O)c1cc2c(s1)-c1ccccc1CC2,0.0,174.2*,-34.1,-75.9,0.4
Cc1ccc(Nc2cc(C)nc(N3CCOCC3)n2)cc1,-32.6,133.8*,-16.6,-34.1,0.1
SMILES,Platelet DG rel,STAT3 act,STAT1 blocker,STAT3 inh,PERK inh
O=C(CSc1nc2ccccc2c(=O)n1CCCO)NCc1ccccc1,12.2,100.0,3.8,7.3,0.2
CCOC(=O)Cn1c2c(c(=N)c3ccccc31)CCC2,0.0,102.4,-15.3,1.2,0.9
Cc1ccc(S(=O)(=O)N2CCOC23CCN(S(=O)(=O)c2c(C)cc(C)cc2C)CC3)cc1,0.8,·,·,·,·
COc1ccc(-n2cc(-c3ccccc3)[n+]3c2CCCCC3)cc1,9.4,70.2,25.5,40.2,0.6
O=C(CSCc1c(Cl)cccc1Cl)NCc1ccco1,83.5*,92.6,-1.9,11.9,-0.5
CCOC(=O)c1c(C)c(-c2ccccc2)n(CC(=O)N2CCN(C)CC2)c1C,-1.7,105.9,-2.3,1.8,0.1
COc1ccc(-c2n(CC(=O)OC3CC(C)CCC3C(C)C)c3ccccc3[n+]2C)cc1 (stereo not drawn),-4.3,57.5,56.6*,51.9*,1.0
COc1cccc(C2c3[nH]c4ccccc4c3CCN2CCCn2cccn2)c1 (stereo not drawn),2.0,131.8,8.8,-30.6,-0.4
Nc1nn(-c2cccc(F)n2)cc1-c1ccccc1,1.6,66.0,-16.3,42.4,-0.2
COc1ccccc1CCC(=O)Oc1ccccc1C#N,-3.7,·,·,·,·
CCOC(=O)CNS(=O)(=O)c1cc(-c2n[nH]c(=O)c3ccccc23)ccc1C,51.3*,111.7,-5.7,-8.8,-1.4
Cc1ccc(C2NC(=O)NC3=C2CCc2ccccc23)cc1 (stereo not drawn),·,134.1*,12.6,-33.6,0.3
O=C(/C=C\Nc1ccc2c(c1)OCO2)c1ccc2c(c1)OCO2,18.2,50.7,51.1*,60.0*,-0.4
Cn1c2ccccc2c(=O)c2c(=O)n(-c3ccccc3)c(C3CCCCC3)nc21,4.9,134.3*,0.0,-45.2,-0.4
O=S(=O)(Nc1nc2ccccc2nc1N1CCc2ccccc2C1)c1ccc(Br)cc1,·,81.3,-65.6,25.0,-0.8
COC(=O)[C@@H](N)CS,6.4,94.3,10.8,8.8,3.0*
O=C(NC1CCCCC1)C1Cc2ccccc2CN1S(=O)(=O)c1ccc(F)cc1 (stereo not drawn),-1.9,106.6,-1.5,-7.0,-0.7
COC(=O)c1ccc(C)c(NC(=O)COC(=O)C2CC3CCCC(C2)C3=O)c1 (stereo not drawn),16.1,·,·,·,·
c1ccc2c(-c3csc(-c4ccncc4)n3)c[nH]c2c1,0.5,144.0*,-53.7,-48.9,-0.5
c1ccc(-c2noc(-c3ccc4c(c3)OCO4)n2)nc1,95.0*,12.2,53.8*,107.3*,1.1
Cc1ccc(NC(=O)/C=C/c2ccc(Cl)cc2)nc1,-1.9,139.9*,-42.2,-43.1,0.3
COc1cccc(C2(O)CC(C(F)(F)F)=NN2C(=O)c2ccccn2)c1 (stereo not drawn),-0.6,108.2,-30.9,-4.9,-0.4
CC1=NN(c2ccccc2)C(=O)/C1=C\c1c(C)[nH]n(-c2ccccc2)c1=O,-1.6,143.9*,-0.6,-48.7,0.8
CCOC(=O)CS(=O)(=O)c1nc(-c2ccccc2)cc(C(F)(F)F)n1,?,88.0,43.4*,18.0,-1.1
COc1ccc(/C=C(\NC(=O)c2ccccc2Cl)C(=O)NCCCC(=O)O)cc1,-0.8,102.3,-1.7,-1.0,0.5
SMILES,Platelet DG rel,STAT3 act,STAT1 blocker,STAT3 inh,PERK inh
Oc1c(CN2CCCCC2)cc(Br)c2cccnc12,-3.3,135.0*,4.6,-36.9,0.4
CC(C)(C)C(Cn1ccnc1)NC(=O)c1ccc2nc(C3CC3)oc2c1 (stereo not drawn),57.8*,·,·,·,·
O=C(COc1c(Br)cc(Br)c2cccnc12)N1CCCCC1,2.0,119.1,-0.8,-14.8,0.0
CCOC(=O)c1ccc2nc(Nc3nc4ccc(F)cc4s3)sc2c1,-5.8,37.9,43.0*,73.4*,0.4
O=C(CN1C(=O)c2cccnc2Oc2ccc(Cl)cc21)NCCC1=CCCCC1,-0.1,·,·,·,·
Cc1nc(C(=O)N2CCc3c([nH]c4ccccc34)C2c2cc(F)ccc2F)cs1 (stereo not drawn),-0.4,134.1*,-0.8,-23.5,2.1
O=C(Nc1ccc(N2CCOCC2)cc1)c1nc2ccccc2s1,88.0*,·,·,·,0.5
c1ccc(-c2nc3c4ccccc4ccn3c2CN2CCOCC2)cc1,7.9,·,·,·,-1.8
Cn1c2ccc(F)cc2c2ncn(CCN3CCOCC3)c(=O)c21,-3.0,97.3,-4.3,6.5,-1.7
COC(=O)c1ccccc1N/C=C/C(=O)c1ccc(Br)cc1,-9.6,96.4,-25.4,1.9,-0.5
C(=N\Nc1nc2ccccc2[nH]1)/c1ccccn1,62.0*,11.8,92.6*,110.7*,0.6
CC(=O)c1ccc(-c2nc3c4ccccc4ccn3c2C(C)=O)o1,51.0*,89.4,-0.1,17.7,0.0
